HCV core dimer: HCV core protein dimerization inhibition; AID 1899; 300,000 tested, 0.33% active; TR-FRET GST/Flag-core106 dimerization, 1536-well; inhibition, % at 5 µM;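 active = inhibition above the mean of all tested compounds plus 3 SD, set per screening campaign, cut at about 45% in these data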
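Assay system: tagged HCV core106 pair (GST and Flag); medium: KF-containing HEPES buffer, pH 7.45, DTT, CHAPS, BSA; also added: Eu donor and XL665 acceptor anti-tag antibodies; dosing: 5 µM single dose; timing: compound-protein-antibody incubation 4 h at 22.5 °C; signal: TR-FRET 671 and 617 nm emission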
A3A deaminase: blocks human APOBEC3A ssDNA deamination; recombinant A3A, FAM/TAMRA ssDNA deamination fluorescence; 330,000 tested, 0.41% active; AID 493011; inhibition, % at 20 µM;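 active = at least 40% inhibition at 20 µM here, with at most 30% in a related deaminase screen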;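 also: plate controls were A3A with DMSO for no effect and wells lacking A3A enzyme for full effect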
Target sequence (P31941 whole entry, looked up): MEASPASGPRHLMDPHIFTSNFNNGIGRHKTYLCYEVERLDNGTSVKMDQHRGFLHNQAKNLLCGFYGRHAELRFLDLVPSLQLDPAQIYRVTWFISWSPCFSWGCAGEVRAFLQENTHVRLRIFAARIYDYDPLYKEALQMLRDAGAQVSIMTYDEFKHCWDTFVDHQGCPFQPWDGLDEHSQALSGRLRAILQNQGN
ABHD5-PLIN5 inh: blocks binding of human ABHD5 to perilipin-5 | inhibition, % at 4 µM | 360,000 tested, 0.78% active | Q00G26+Q8WTS1 | Split G. princeps luciferase complementation, luminescence, 4 h | AID 602281;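 active = inhibition above the mean inhibition across every tested compound plus 3 SD, cut at about 22% in these data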;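 also: 0% = DMSO only wells and the 100% control is not disclosed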
APOBEC3G inh: blocks human APOBEC3G single-stranded DNA deamination. Q9HC16. recombinant A3G, ssDNA deamination FAM/TAMRA fluorescence. inhibition, % at 20 µM. 330,000 tested, 0.28% active;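 active = inhibition of at least 40% at 20 µM, with no more than 30% in the related APOBEC3A deaminase screen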;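 also: plate controls were DMSO wells with A3G for no effect and wells lacking A3G enzyme for full effect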
NS3 helicase inh: inhibitors of Hepatitis C virus NS3 helicase | NS3 helicase DNA unwinding, Cy5 molecular beacon fluorescence | 290,000 tested, 0.56% active | inhibition, % at 10.9 µM;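 active = inhibition above the mean of all tested compounds plus 3 SD, set per campaign, cut at about 35% in these data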;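 also: 0% = DMSO wells and 100% = thioflavine S control wells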
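assay system = NS3 helicase fragment of HCV | buffer or medium = MOPS pH 6.5, MgCl2, DTT, Tween20, BSA | timing = 60 min unwinding reaction at 25 °C after ATP addition | signal = Cy5 beacon fluorescence read at start and 1 h | read-out basis = % inhibition of unwinding | control set = low DMSO, high thioflavine S at 110 µM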
PRMT1 FP inh: PRMT1 (human) inhibition, primary screen | recombinant PRMT1, activity-based probe fluorescence polarization | inhibition, % at 2.79 µM | 370,000 tested, 1.3% active;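 active = inhibition above about 21% made by adding two undisclosed values, limit read from the data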
Target sequence (Q99873 whole entry, looked up): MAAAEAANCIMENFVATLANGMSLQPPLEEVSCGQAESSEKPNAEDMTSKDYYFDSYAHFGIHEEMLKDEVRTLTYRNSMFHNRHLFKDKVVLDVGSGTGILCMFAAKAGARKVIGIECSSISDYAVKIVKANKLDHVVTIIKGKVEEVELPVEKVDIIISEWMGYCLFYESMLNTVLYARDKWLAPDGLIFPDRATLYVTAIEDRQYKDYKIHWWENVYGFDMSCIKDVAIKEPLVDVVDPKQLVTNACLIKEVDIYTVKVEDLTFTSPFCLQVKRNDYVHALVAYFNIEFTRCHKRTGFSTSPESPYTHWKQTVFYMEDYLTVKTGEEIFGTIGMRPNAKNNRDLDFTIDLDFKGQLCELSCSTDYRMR
A3A conf: confirmation of human APOBEC3A DNA deaminase inhibitors; shares compounds with A3A deaminase; recombinant A3A, ssDNA deaminase UDG fluorescence assay; inhibition, % at 20 µM; 1,400 tested, 63% active; AID 493151;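 active = inhibition reaching a set limit, 80% of the first screen's cutoff, at 20 µM in any replicate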;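 also: plate controls were DMSO wells with A3A for no effect and wells lacking A3A enzyme for full effect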
UDG A3A counter: UDG inhibition in APOBEC3A counter-screen. shares compounds with A3A deaminase. UDG counterscreen, FAM/TAMRA uracil oligo fluorescence. AID 504714. inhibition, % at 20 µM. 1,000 tested, under 10 active; call rule not given here
* marks the source's active call; other numbers are inactive results; . = no result given. The list is not random: actives were taken first. Their share in the collection is about 2.9%.

SMILES	HCV core dimer	A3A deaminase	ABHD5-PLIN5 inh	APOBEC3G inh	NS3 helicase inh	PRMT1 FP inh	A3A conf	UDG A3A counter
COc1cccc(-c2nnn(CC(C)=O)n2)c1	-5	53*	-1	0	1	-2	-7	0
CC(C)NC(=O)C(C)N1CCN(S(=O)(=O)c2ccc3ccccc3c2)CC1 (stereo not drawn)	-10	57*	3	15	5	-1	59*	-1
Cc1ccc2oc(C(=O)N(C)CCC(O)c3ccccc3)c(C)c2c1 (stereo not drawn)	11	-5	-5	-10	-5	0	.	.
C=CCC[C@H](Cc1ccc(F)cc1)C(=O)OC[C@H](C)NC(=O)[C@@H](CC=C)CC(=O)N[C@H](CO)Cc1ccccc1	.	1	7	-7	.	1	.	.
CC(=O)[C@]1(O)Cc2c(O)c3c(c(O)c2[C@@H](O[C@H]2C[C@H](N)[C@H](O)[C@H](C)O2)C1)C(=O)c1ccccc1C3=O	-33	41*	.	20	.	.	46*	-2
O=C(CSC1=NC2(CCCCCC2)N=C1c1ccccc1)Nc1ccc2c(c1)OCCO2	4	2	-17	8	-8	2	.	.
O=C(Nc1ccccc1)c1cc(C2CCCCN2C(=O)OCCF)on1 (stereo not drawn)	.	.	4	.	.	1	.	.
COc1cccc(N2[C@@H](CC(=O)O)c3ccc(/C=C/C(=O)O)cc3S2(=O)=O)c1	-30	94*	7	26	.	2	79*	-4
Cc1ccc2nc(NC(=O)C3CCN(S(=O)(=O)c4cc([N+](=O)[O-])ccc4Cl)CC3)sc2c1	66*	42*	-1	14	-22	0	25	.
Cc1ccccc1C(=O)N1CCC2CC1c1cc(-c3ccc(F)cc3)ccc12 (stereo not drawn)	.	.	-3	.	.	2	.	.
O=C1SCCN1N=Cc1ccc([N+](=O)[O-])o1	.	.	-7	.	.	19	.	.
COc1ccc2c(c1OC)C(=O)OC2C1c2c(cc3c(c2OC)OCO3)CCN1C (stereo not drawn)	-8	3	10	7	-10	-3	.	.
CCn1c(C)nc2cc(S(=O)(=O)Nc3ccc(C)cc3)ccc21	3	66*	0	17	-10	2	55*	2
COc1ccc(NC(=O)c2sc3nc(-c4cccnc4)ccc3c2N)cc1OC	1	-2	2	-1	-5	4	.	.
CN(C)/C=C(/C(=O)c1ccc(Cl)cc1)S(C)(=O)=O	-14	43*	6	5	-6	-3	1	.
CS(=O)(=O)c1ccc(-c2nn[nH]n2)cc1	-6	-6	-6	-5	3	1	.	.
COc1cc(OC)c2ccc(=O)oc2c1C(CC(=O)N1CCCC1)c1ccc2c(c1)OCO2 (stereo not drawn)	-6	47*	6	26	.	4	29	.
CC(=O)c1c(COC(=O)c2cccnc2)nc2ccccc2[n+]1[O-]	13	58*	-3	20	19	4	76*	0
O=C(CSc1nnnn1-c1ccccc1)N1CCc2ccccc21	-1	41*	8	17	-2	0	62*	-2
O=C(O)CCCn1c(O)c(C=C2N=c3ccccc3=N2)sc1=S	-7	1	0	-2	8	17	.	.
Cc1cc(CNC[C@H]2O[C@@H](n3ccc(=O)[nH]c3=O)[C@H](O)[C@@H]2O)no1	.	.	-7	.	.	4	.	.
CS(=O)(=O)c1nc(-c2ccc(Br)cc2)n[nH]1	-1	41*	9	-11	11	-1	18	0
COC(=O)c1ccc2ccn(CC(=O)NC(C)C)c2c1	-1	74*	2	13	-1	2	70*	-2
Cc1ccc(N2CC(C(=O)NCc3nnnn3-c3ccc(C)c(C)c3)CC2=O)cc1 (stereo not drawn)	-3	52*	-1	-3	9	1	6	-14
COc1ccc(CC(=O)Nc2cccc(/C(C)=N/NC(=O)c3cccc([N+](=O)[O-])c3)c2)cc1	3	72*	2	1	-2	-1	1	.
SMILES	HCV core dimer	A3A deaminase	ABHD5-PLIN5 inh	APOBEC3G inh	NS3 helicase inh	PRMT1 FP inh	A3A conf	UDG A3A counter
CC(CC(=O)Nc1cccc(S(=O)(=O)N2CCCCC2)c1)c1ccccc1 (stereo not drawn)	.	40*	-2	11	.	1	23	.
C[C@@H]1ON(C)[C@H]2C[C@H]3c4cc(-c5ccc6c(c5)OCO6)ccc4CCN3C[C@@H]12	.	.	.	.	.	-3	.	.
Cc1ccc2nc3c(nc2c1C)C(O)=C3O	-27	65*	-5	-4	-7	-11	7	8
Cc1cc(O)c(CN(C)C)c2c1C(=O)/C(=C/c1ccco1)O2	1	48*	12	21	13	13	15*	2
O=C(OCCN1CCOCC1)C(c1ccccc1)c1ccccc1	10	-2	7	3	-12	2	.	.
Cc1cccc(N(C(=O)CNC(=O)c2cccs2)C(C(=O)NC2CCCC2)c2ccncc2)c1 (stereo not drawn)	6	-4	-9	-12	4	-7	.	.
O=c1oc2cc(OCCO)ccc2c2c1CCCC2	-2	4	-6	-4	-1	-2	.	.
CCC(Oc1ccccc1OC)C(=O)Nc1ccc2c(c1)OCCO2 (stereo not drawn)	-1	.	2	.	-2	-4	57*	.
O=C(Nc1ccccc1C(=O)O)c1cncc(Br)c1	-9	58*	4	18	7	1	7	.
Cc1c(C(=O)OCC[N+]2(C)CCCCC2)oc2ccccc12	-2	77*	10	15	-8	2	77*	5
Cn1cnc(S(=O)(=O)N2CCCCC2c2cc(C(=O)Nc3ccccc3Cl)no2)c1 (stereo not drawn)	.	.	-6	.	.	-3	.	.
FC(F)(F)c1cccc(Cn2c3[n+](c4ccc(C(F)(F)F)cc42)CCCCC3)c1	0	49*	6	21	-41	-1	75*	4
CC(C)N1C(=O)CC2(CC[N+](C)(CCOC(=O)C(c3ccccc3)c3ccccc3)CC2)C1=O (stereo not drawn)	0	60*	3	18	-21	-1	27*	5
Cn1cccc1/C=C1\SC(=S)N(NC(=O)c2ccccc2O)C1=O	-14	3	15	-2	0	-7	.	.
Cn1cnnc1SCc1ccc(C(=O)N/N=C(/CCC(=O)O)c2ccc(C(C)(C)C)cc2)cc1	.	.	0	.	.	1	.	.

Bioassay records (PubChem BioAssay)
